From ChEMBL document CHEMBL1781949, “Veraguamides A-G, cyclic hexadepsipeptides from a dolastatin 16-producing cyanobacterium Symploca cf. hydnoides from Guam” (J Nat Prod, 2011) come the findings set out here.

In one experiment the test system is HT-29. Kind of experiment: Cytotoxicity against human HT-29 cells after 48 hrs by MTT assay. It counts as functional, cell-based. The note with it: HT-29, 48 h. In outline:
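HT29 colorectal adenocarcinoma cells grown in DMEM with 10% FBS at 37 °C and 5% CO2. Cells seeded at 12,500 per well and treated with a range of concentrations 24 h after seeding. Paclitaxel positive control and DMSO solvent control. 48 h exposure, then MTT read-out. IC50 fitted from duplicate experiments.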
(In general: Tetrazolium dyes change colour on reduction, which living cells bring about.)

In the next experiment the test system is HeLa. Put plainly: Cytotoxicity against human HeLa cells after 48 hrs by MTT assay. The format is functional, cell-based. In outline: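 HeLa cervical carcinoma cells grown in DMEM with 10% FBS at 37 °C and 5% CO2. Cells seeded at 3,000 per well and dosed at varying concentrations 24 h later. Paclitaxel positive control and DMSO solvent control. Incubated 48 h more before MTT measurement of viability. IC50 fitted from duplicate experiments.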

By IC50 is commonly meant the point on the concentration scale where inhibition reaches its midpoint. Higher therefore signals a need for much substance.

Numbered stars: 1 amine (or outer) side, 2 acyl side, 3 side chain; on linkers, the order of the positions; unused ones are H or OH. Square brackets hold non-standard residues; d marks the D form. Peptide text beside a SMILES is read from it. X1 = CC(Cc1ccccc1)C(N[*:1])C(=O)[*:2]; X2 = CC(C)C(N[*:1])C(C)C(=O)[*:2]; dNMeV = CN[C@@H](C(=O)O)C(C)C; dHiv = CC(C)[C@@H](O)C(=O)O; Lac = C[C@H](O)C(=O)O

With `CC(C)C1NC(=O)[C@@H]2CCCN2C(=O)C(C(C)Cc2ccccc2)NC(=O)[C@@H]2CCCN2C(=O)[C@@H](C(C)C)N(C)C(=O)[C@@H](C(C)C)OC(=O)[C@@H]2CCCN2C(=O)[C@H](C)OC(=O)C1C` (stereo partly specified) [DOLASTATIN 16] (cyclo([Lac]P[dHiv][dNMeV]P[X1]P[X2])), the IC50 amounted to 78 µM in the experiment on HT-29 and 58 µM in the experiment with HeLa. `C#CCCC[C@H]1OC(=O)[C@H](C(C)C)N(C)C(=O)[C@@H]2CCCN2C(=O)[C@H](Cc2ccccc2)OC(=O)[C@H](C(C)C)N(C)C(=O)[C@H](C(C)C)NC(=O)[C@H]1C` [VERAGUAMIDE F]: the IC50 in the experiment with HeLa is 49 µM. `CC(=O)O[C@H]1C(=O)[C@@]2(C)[C@H]([C@H](OC(=O)c3ccccc3)[C@]3(O)C[C@H](OC(=O)[C@H](O)[C@@H](NC(=O)c4ccccc4)c4ccccc4)C(C)=C1C3(C)C)[C@]1(OC(C)=O)CO[C@@H]1C[C@@H]2O` [PACLITAXEL]: the IC50 in the experiment with HT-29 turned out to be 0.003 µM; in the experiment on HeLa it was 0.0026 µM.

`C#CCCC[C@H]1OC(=O)[C@H](C(C)C)N(C)C(=O)[C@@H]2CCCN2C(=O)[C@H]([C@@H](C)CC)OC(=O)[C@H](C(C)C)N(C)C(=O)[C@H](C(C)C)NC(=O)[C@H]1C` [VERAGUAMIDE C] came in with an IC50 with HeLa of 6.1 µM.
